Laboratory results: ChEMBL document CHEMBL3526015, “Metabolism of the c-Fos/activator protein-1 inhibitor T-5224 by multiple human UDP-glucuronosyltransferase isoforms” (Drug Metab Dispos, 2011)

Tests used:
[1] = Drug metabolism in pooled human intestinal microsomes assessed as T-5224 acyl O-glucuronide formation at 10 uM after 10 mins by HPLC method; format: ADME, Intestine, Microsome
Outline: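 T-5224 at 10 μM incubated for 10 min at 37°C with UDPGA (2 mM) in pooled liver (0.5 mg protein/mL) or intestinal (0.25 mg protein/mL) microsomes. Buffer was 50 mM Tris-HCl pH 7.5 with 8 mM MgCl2 and alamethicin, after 5 min preincubation. Stopped with acetonitrile; glucuronides quantified by HPLC at 290 nm.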

[2] = system: Liver microsome; assay: Drug metabolism in pooled human liver microsomes assessed as T-5224 hydroxyl O-glucuronide formation in presence of UDPGA by LC-MS/MS method; format: ADME
[3] = Drug metabolism in human intestinal microsomes assessed as T-5224 hydroxyl O-glucuronide formation per mg protein after 10 to 60 mins by HPLC method; format: ADME, Intestine, Microsome
Outline: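 Pooled liver microsomes (0.5 mg/mL) were incubated 10 min. Pooled intestinal microsomes (0.25 mg/mL) ran 10 min at T-5224 10–50 μM and 20 min at 1–5 μM. Buffer was 50 mM Tris-HCl pH 7.5 with 8 mM MgCl2, alamethicin and 2 mM UDPGA, at 37°C, in triplicate. Glucuronides G2/G3 were read by HPLC at 290 nm and fitted for Vmax/Km.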

[4] = Drug metabolism assessed as human CYP2C9*1-mediated metabolite formation at 2 uM after 30 mins by HPLC method; format: ADME; details: 0.5 h
Outline: (§1)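 Each recombinant human P450 was used at 50 pmol/mL with an NADPH-generating system and 2 μM 14C-T-5224 (0.5% DMSO final). Buffer was 100 mM Tris-HCl pH 7.5, except 100 mM potassium phosphate pH 7.4 for CYP2A6 and CYP2C9*1. Incubation ran 30 min at 37°C and was stopped with acetonitrile/methanol. Radioactive metabolite peaks were detected by C18 HPLC.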

[5] = target: T1, Cytochrome P450 2C8 (Homo sapiens, UniProt P10632); assay: Drug metabolism assessed as human CYP2C8-mediated metabolite formation at 2 uM after 30 mins by HPLC method; format: ADME; details: recombinant enzyme, 0.5 h; outline: as §1
T1 sequence (P10632 whole entry): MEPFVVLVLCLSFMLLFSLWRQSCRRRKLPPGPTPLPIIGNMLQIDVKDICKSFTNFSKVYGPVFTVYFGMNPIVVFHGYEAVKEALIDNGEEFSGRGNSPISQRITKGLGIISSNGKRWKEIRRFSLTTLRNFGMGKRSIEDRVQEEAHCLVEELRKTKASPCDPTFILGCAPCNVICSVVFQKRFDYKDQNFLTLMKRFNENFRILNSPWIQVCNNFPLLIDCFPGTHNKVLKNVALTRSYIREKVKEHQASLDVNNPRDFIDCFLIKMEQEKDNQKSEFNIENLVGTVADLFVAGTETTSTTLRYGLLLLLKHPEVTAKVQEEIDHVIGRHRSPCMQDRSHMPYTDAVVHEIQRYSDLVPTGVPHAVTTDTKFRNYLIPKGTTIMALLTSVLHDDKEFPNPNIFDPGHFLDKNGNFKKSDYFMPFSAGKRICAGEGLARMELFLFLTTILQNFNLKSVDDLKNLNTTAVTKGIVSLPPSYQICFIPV

[6] = system: Liver microsome; assay: Drug metabolism in human liver microsomes assessed as T-5224 hydroxyl O-glucuronide formation at 10 uM after 10 mins in presence of beta-estradiol by HPLC method; format: ADME
Outline: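 Pooled liver microsomes (0.5 mg protein/mL) with 10 μM T-5224, 2 mM UDPGA and β-estradiol at 0–500 μM, 2% DMSO, in 50 mM Tris-HCl pH 7.5, 8 mM MgCl2 and alamethicin. Incubated 10 min at 37°C, stopped with acetonitrile. Glucuronides measured by HPLC at 290 nm; mean ± SD, n = 3.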

[7] = target: T2, UDP-glucuronosyltransferase 1A1 (Homo sapiens, UniProt P22309); assay: Drug metabolism assessed as Vmax/Km ratio for human UGT1A1-mediated T-5224 hydroxyl O-glucuronide formation per mg protein after 10 to 60 mins in presence of UDP-glucuronic acid by HPLC method; format: ADME; details: recombinant enzyme
T2 sequence (P22309 whole entry): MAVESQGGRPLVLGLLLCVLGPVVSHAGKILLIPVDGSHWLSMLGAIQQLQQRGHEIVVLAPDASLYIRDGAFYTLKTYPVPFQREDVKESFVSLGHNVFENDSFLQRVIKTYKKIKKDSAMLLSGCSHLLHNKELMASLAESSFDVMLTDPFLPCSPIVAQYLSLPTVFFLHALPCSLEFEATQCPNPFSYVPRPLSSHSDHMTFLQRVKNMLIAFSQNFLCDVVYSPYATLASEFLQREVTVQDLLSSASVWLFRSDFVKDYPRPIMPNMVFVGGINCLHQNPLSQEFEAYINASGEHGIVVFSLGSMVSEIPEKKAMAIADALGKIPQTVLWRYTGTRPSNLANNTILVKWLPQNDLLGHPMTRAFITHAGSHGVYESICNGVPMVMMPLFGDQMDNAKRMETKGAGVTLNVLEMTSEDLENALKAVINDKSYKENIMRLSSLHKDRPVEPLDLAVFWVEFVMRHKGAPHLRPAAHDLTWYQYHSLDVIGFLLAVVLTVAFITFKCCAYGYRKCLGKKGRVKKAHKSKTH
Outline: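 Kinetics used recombinant UGT1A1, 1A3 or 1A8 (0.1 mg protein/mL) with T-5224 at 1–50 μM, 2 mM UDPGA and 60 min at 37°C, in triplicate. G2/G3 were measured by HPLC at 290 nm and fitted to a substrate-inhibition model (Vmax, Km, Ksi). UGT content was quantified by immunoblot, and kcat = Vmax/E0 was derived from it.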

Compound: O=C(O)CCc1cc(C(=O)c2ccc(OC3CCCC3)cc2O)ccc1OCc1ccc2c(O)noc2c1
- Drug metabolism [1]: metabolite_detected
- Drug metabolism [2]: metabolite_detected
- Vmax [3]: 106 pmol/min
- Drug metabolism [4]: metabolite_not_detected
- Drug metabolism [5]: metabolite_not_detected
- Drug metabolism [6]: metabolite_detected
- Vmax/Km [7]: 26.2 µL/min
